ChEMBL document CHEMBL5058577, “EUbOPEN Chemogenomics Library 2 (Multiplex)” (2022)

Test system: U2OS
Assay: Multiplex assay against U2OS
Assay type: toxicity, cell-based
Details: human
Summary of the method: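 At seeding, live cells were stained with Hoechst33342, BioTracker Green Microtubule Cytoskeleton Dye, MitoTracker Red and Annexin V Alexa Fluor 680. After compound addition they were imaged on a CQ1 microscope at 37°C and 5% CO2, and CellPathfinder machine-learning gating sorted them into Hoechst high-intensity objects or normal cells, with normal cells further split into healthy, pyknosed or fragmented nuclei and pyknosed cells into mitotic or apoptotic. Tubulin, mitochondrial-mass and membrane-permeability phenotypes are given as per cents of cells with healthy nuclei.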

[1] = 12 h, 1 µM, compound concentration 1 uM, replicate 1
[2] = 12 h, 1 µM, compound concentration 1 uM, replicate 2
[3] = 12 h, 10 µM, compound concentration 10 uM, replicate 1
[4] = 12 h, 10 µM, compound concentration 10 uM, replicate 2
[5] = 24 h, 1 µM, compound concentration 1 uM, replicate 1
[6] = 24 h, 1 µM, compound concentration 1 uM, replicate 2
[7] = 24 h, 10 µM, compound concentration 10 uM, replicate 1
[8] = 24 h, 10 µM, compound concentration 10 uM, replicate 2
[9] = 48 h, 1 µM, compound concentration 1 uM, replicate 1
[10] = 48 h, 1 µM, compound concentration 1 uM, replicate 2
[11] = 48 h, 10 µM, compound concentration 10 uM, replicate 1
[12] = 48 h, 10 µM, compound concentration 10 uM, replicate 2

SMILES: O=c1nc2[nH]c3ccccc3nc-2c(=O)[nH]1 [ALLOXAZINE]
- Population Apoptotic (%) [1]: 70%
- Population Fragmented Nuclei (%) [1]: 25%
- Population Healthy Nuclei (%) [1]: 61%
- Population Hoechst High Intensity Objects (%) [1]: 2%
- Population Membrane Permeable-Phenotype (%) [1]: 5%
- Population Mitochondria Different-Phenotype (%) [1]: 0%
- Population Mitotic Cells (%) [1]: 29%
- Population Normal (%) [1]: 97%
- Population Pyknosed Nuclei (%) [1]: 12%
- Population Tubulin-Different-Phenotype (%) [1]: 3%
- Total Cell Count [1]: 195
- Population Apoptotic (%) [2]: 75%
- Population Fragmented Nuclei (%) [2]: 15%
- Population Healthy Nuclei (%) [2]: 74%
- Population Mitochondria Different-Phenotype (%) [2]: 5%
- Population Mitotic Cells (%) [2]: 25%
- Population Pyknosed Nuclei (%) [2]: 10%
- Total Cell Count [2]: 122
- Population Apoptotic (%) [3]: 86%
- Population Fragmented Nuclei (%) [3]: 33%
- Population Healthy Nuclei (%) [3]: 59%
- Population Hoechst High Intensity Objects (%) [3]: 0%
- Population Membrane Permeable-Phenotype (%) [3]: 7%
- Population Mitochondria Different-Phenotype (%) [3]: 0%
- Population Mitotic Cells (%) [3]: 13%
- Population Normal (%) [3]: 99%
- Population Pyknosed Nuclei (%) [3]: 7%
- Population Tubulin-Different-Phenotype (%) [3]: 1%
- Total Cell Count [3]: 212
- Population Apoptotic (%) [4]: 88%
- Population Fragmented Nuclei (%) [4]: 13%
- Population Healthy Nuclei (%) [4]: 78%
- Population Hoechst High Intensity Objects (%) [4]: 1%
- Population Mitochondria Different-Phenotype (%) [4]: 5%
- Population Mitotic Cells (%) [4]: 11%
- Population Normal (%) [4]: 98%
- Population Tubulin-Different-Phenotype (%) [4]: 3%
- Total Cell Count [4]: 119
- Population Apoptotic (%) [5]: 73%
- Population Fragmented Nuclei (%) [5]: 24%
- Population Healthy Nuclei (%) [5]: 66%
- Population Hoechst High Intensity Objects (%) [5]: 1%
- Population Membrane Permeable-Phenotype (%) [5]: 4%
- Population Mitochondria Different-Phenotype (%) [5]: 1%
- Population Mitotic Cells (%) [5]: 26%
- Population Normal (%) [5]: 98%
- Population Pyknosed Nuclei (%) [5]: 8%
- Population Tubulin-Different-Phenotype (%) [5]: 2%
- Total Cell Count [5]: 261
- Population Apoptotic (%) [6]: 57%
- Population Fragmented Nuclei (%) [6]: 16%
- Population Healthy Nuclei (%) [6]: 74%
- Population Hoechst High Intensity Objects (%) [6]: 2%
- Population Membrane Permeable-Phenotype (%) [6]: 5%
- Population Mitochondria Different-Phenotype (%) [6]: 5%
- Population Mitotic Cells (%) [6]: 42%
- Population Normal (%) [6]: 97%
- Population Pyknosed Nuclei (%) [6]: 9%
- Total Cell Count [6]: 146
- Population Apoptotic (%) [7]: 78%
- Population Fragmented Nuclei (%) [7]: 30%
- Population Healthy Nuclei (%) [7]: 61%
- Population Hoechst High Intensity Objects (%) [7]: 0%
- Population Membrane Permeable-Phenotype (%) [7]: 8%
- Population Mitochondria Different-Phenotype (%) [7]: 2%
- Population Mitotic Cells (%) [7]: 21%
- Population Normal (%) [7]: 99%
- Population Pyknosed Nuclei (%) [7]: 8%
- Population Tubulin-Different-Phenotype (%) [7]: 2%
- Total Cell Count [7]: 237
- Population Apoptotic (%) [8]: 75%
- Population Fragmented Nuclei (%) [8]: 16%
- Population Healthy Nuclei (%) [8]: 80%
- Population Hoechst High Intensity Objects (%) [8]: 2%
- Population Membrane Permeable-Phenotype (%) [8]: 5%
- Population Mitochondria Different-Phenotype (%) [8]: 4%
- Population Mitotic Cells (%) [8]: 25%
- Population Normal (%) [8]: 97%
- Population Pyknosed Nuclei (%) [8]: 2%
- Population Tubulin-Different-Phenotype (%) [8]: 3%
- Total Cell Count [8]: 148
- Population Apoptotic (%) [9]: 84%
- Population Fragmented Nuclei (%) [9]: 19%
- Population Healthy Nuclei (%) [9]: 71%
- Population Hoechst High Intensity Objects (%) [9]: 1%
- Population Membrane Permeable-Phenotype (%) [9]: 1%
- Population Mitochondria Different-Phenotype (%) [9]: 1%
- Population Mitotic Cells (%) [9]: 15%
- Population Normal (%) [9]: 98%
- Population Pyknosed Nuclei (%) [9]: 9%
- Population Tubulin-Different-Phenotype (%) [9]: 1%
- Total Cell Count [9]: 362
- Population Apoptotic (%) [10]: 76%
- Population Fragmented Nuclei (%) [10]: 18%
- Population Healthy Nuclei (%) [10]: 72%
- Population Hoechst High Intensity Objects (%) [10]: 6%
- Population Membrane Permeable-Phenotype (%) [10]: 4%
- Population Mitochondria Different-Phenotype (%) [10]: 2%
- Population Mitotic Cells (%) [10]: 23%
- Population Normal (%) [10]: 93%
- Population Pyknosed Nuclei (%) [10]: 8%
- Population Tubulin-Different-Phenotype (%) [10]: 2%
- Total Cell Count [10]: 207
- Population Apoptotic (%) [11]: 90%
- Population Fragmented Nuclei (%) [11]: 26%
- Population Healthy Nuclei (%) [11]: 66%
- Population Hoechst High Intensity Objects (%) [11]: 1%
- Population Membrane Permeable-Phenotype (%) [11]: 5%
- Population Mitochondria Different-Phenotype (%) [11]: 1%
- Population Mitotic Cells (%) [11]: 9%
- Population Normal (%) [11]: 98%
- Population Pyknosed Nuclei (%) [11]: 6%
- Population Tubulin-Different-Phenotype (%) [11]: 2%
- Total Cell Count [11]: 321
- Population Apoptotic (%) [12]: 76%
- Population Fragmented Nuclei (%) [12]: 12%
- Population Healthy Nuclei (%) [12]: 79%
- Population Membrane Permeable-Phenotype (%) [12]: 3%
- Population Mitotic Cells (%) [12]: 23%
- Population Pyknosed Nuclei (%) [12]: 8%
- Total Cell Count [12]: 210
